According to ChEMBL document CHEMBL1124345, “Linear and proximal benzo-separated alkylated xanthines as adenosine-receptor antagonists” (J Med Chem, 1989):

Legend:
Adenosine receptor A1 = target: T1, Adenosine receptor A1 (Rattus norvegicus, UniProt P25099); test: Binding affinity against Adenosine A1 receptor in rat brain membrane, using [3H]N6-cyclohexyladenosine as the radioligand; assay type: tissue-based
T1 sequence (P25099 whole entry): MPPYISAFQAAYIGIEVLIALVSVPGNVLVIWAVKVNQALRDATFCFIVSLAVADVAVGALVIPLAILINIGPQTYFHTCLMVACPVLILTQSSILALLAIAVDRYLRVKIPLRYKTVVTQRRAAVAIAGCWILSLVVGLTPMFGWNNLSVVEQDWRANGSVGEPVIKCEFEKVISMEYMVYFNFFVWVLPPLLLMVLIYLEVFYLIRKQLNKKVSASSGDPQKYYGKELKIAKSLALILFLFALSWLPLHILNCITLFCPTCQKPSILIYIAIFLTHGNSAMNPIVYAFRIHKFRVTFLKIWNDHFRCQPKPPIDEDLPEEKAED

Adenosine A2 receptor = Adenosine A2 receptor (Rattus norvegicus, UniProt P29276+P30543); test: Binding affinity against Adenosine A2 receptor in rat striatal membrane, using [3H]-NECA as the radioligand.
[1] = target: Adenosine receptors; A1 & A2 (Rattus norvegicus) (UniProt P29276+P25099+P30543); test: (§1) Selectivity for A2 and A1 receptors was evaluated; assay type: protein assay
Outline: (§2)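 Rat brain membranes (A1) bound with 1 nM [3H]-N6-cyclohexyladenosine (25 Ci/mmol). Rat striatal membranes (A2) bound with 4 nM [3H]NECA (30 Ci/mmol) in the presence of 50 nM N6-cyclopentyladenosine. Both incubations ran 1 h at 25 °C. Selectivity compares the affinities from the two binding assays.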

[2] = as §1; outline: as §2

Ki (Adenosine receptor A1) | Ki (Adenosine A2 receptor) | Ratio [1] | Ratio [2] | SMILES
> 1000 µM |  |  |  | Cn1c(=O)c2ncn(C)c2n(C)c1=O [ISOCAFFIENE]
10.3 µM | 12.7 µM | 1.23 |  | Cn1c(=O)c2c3c(ccc2n(C)c1=O)ncn3C
> 100 µM | > 100 µM |  |  | CCn1c(=O)c2cc3nc(-c4ccccc4)[nH]c3cc2n(CC)c1=O
0.174 µM | 1.96 µM | 11.2 |  | CCCCn1c(=O)c2c3nc[nH]c3ccc2n(CCCC)c1=O
0.45 µM | 10.4 µM |  | 23 | Cn1c(=O)c2c3nc(-c4ccccc4)[nH]c3ccc2n(C)c1=O
0.62 µM | 2.4 µM | 3.9 |  | CC(C)Cn1c(=O)n(C)c(=O)c2cc3[nH]cnc3cc21
 | 13.8 µM |  | 5.6 | CC(C)Cn1c(=O)n(C)c(=O)c2nc[nH]c21 [ISOBUTYLMETHYLXANTHINE]
> 100 µM | > 100 µM |  |  | Cn1c(=O)c2cc3nc(-c4ccccc4)[nH]c3cc2n(C)c1=O
0.296 µM | 0.79 µM | 2.7 |  | CCCn1c(=O)c2c3nc[nH]c3ccc2n(CCC)c1=O
0.123 µM | 1.32 µM | 10.7 |  | CCCn1c(=O)c2cc3nc[nH]c3cc2n(CCC)c1=O
 | 85 µM | 3.6 |  | Cn1c(=O)c2cc3nc[nH]c3cc2n(C)c1=O
24 µM |  |  |  | Cn1c(=O)c2cc3[nH]cnc3cc2n(C)c1=O
0.86 µM | 1.97 µM | 2.3 |  | CC(C)Cn1c(=O)n(C)c(=O)c2c3nc[nH]c3ccc21
0.179 µM | 0.67 µM | 3.7 |  | CCCCn1c(=O)c2cc3nc[nH]c3cc2n(CCCC)c1=O
13.4 µM | 17.9 µM | 1.34 |  | Cn1c(=O)c2c3nc[nH]c3ccc2n(C)c1=O
> 100 µM | 58 µM |  |  | CCn1c(=O)c2c3nc(-c4ccccc4)[nH]c3ccc2n(CC)c1=O
11.6 µM | 23 µM | 1.99 |  | Cn1c(=O)c2cc3c(cc2n(C)c1=O)ncn3C
15.2 µM | 58 µM | 3.8 |  | Cn1c(=O)c2cc3ncn(C)c3cc2n(C)c1=O
